ChEMBL document CHEMBL4811275, “Iodinated 1,2-diacylhydrazines, benzohydrazide-hydrazones and their analogues as dual antimicrobial and cytotoxic agents” (Bioorg Med Chem, 2021)
Values after ≈ are worked out from the molar mass of the structure shown.

Key:
[1] = test system: HepG2; experiment: Cytotoxicity against human HepG2 cells assessed as reduction in cell viability incubated for 24 hrs by cell-titer 96 aqueous one solution cell proliferation assay; format: functional, cell-based; conditions: HepG2, 24 h
[2] = test system: Staphylococcus aureus; experiment: Antibacterial activity against methicillin-resistant Staphylococcus aureus ATCC 43300 assessed as reduction in bacterial growth incubated for 24 hrs by broth microdilution method; format: functional
In short: (§1)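 EUCAST-based broth microdilution in cation-adjusted Mueller-Hinton broth. DMSO stocks, final DMSO ≤1% v/v, concentration scale starting from 0.49 µM. Static incubation at 35 ± 2 °C, dark and humidified. Run in duplicate, accepted only if parallel MICs differ by at most one dilution step. MIC is the lowest concentration with no visible growth by naked eye.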

[3] = test system: Staphylococcus aureus; experiment: Antibacterial activity against methicillin-resistant Staphylococcus aureus ATCC 43300 assessed as reduction in bacterial growth incubated for 48 hrs by broth microdilution method; format: functional; in short: as §1
[4] = test system: Staphylococcus aureus; experiment: Antibacterial activity against Staphylococcus aureus ATCC 29213 assessed as reduction in bacterial growth incubated for 24 hrs by broth microdilution method; format: functional
In short: (§2)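 Cation-adjusted Mueller-Hinton broth microdilution per EUCAST, modified; compounds from DMSO stocks, final DMSO ≤1% v/v; scale starting from 0.49 µM. Static incubation at 35 ± 2 °C, dark, humidified, read at 24 and 48 h. MIC = lowest concentration with no visible growth by eye; duplicates, parallel readings within one dilution step; growth and medium/DMSO controls included.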

[5] = test system: Enterococcus faecalis; experiment: Antibacterial activity against Enterococcus faecalis ATCC 29212 assessed as reduction in bacterial growth incubated for 48 hrs by broth microdilution method; format: functional; in short: as §2
[6] = test system: Staphylococcus epidermidis; experiment: Antibacterial activity against Staphylococcus epidermidis ATCC 12228 assessed as reduction in bacterial growth incubated for 48 hrs by broth microdilution method; format: functional; in short: as §2
[7] = test system: Escherichia coli; experiment: Antibacterial activity against Escherichia coli ATCC 25922 assessed as reduction in bacterial growth incubated for 24 hrs by broth microdilution method; format: functional; in short: as §2
[8] = test system: Staphylococcus aureus; experiment: Antibacterial activity against Staphylococcus aureus ATCC 29213 assessed as reduction in bacterial growth incubated for 48 hrs by broth microdilution method; format: functional; in short: as §2
[9] = test system: Staphylococcus epidermidis; experiment: Antibacterial activity against Staphylococcus epidermidis ATCC 12228 assessed as reduction in bacterial growth incubated for 24 hrs by broth microdilution method; format: functional; in short: as §2
[10] = test system: Escherichia coli; experiment: Antibacterial activity against Escherichia coli ATCC 25922 assessed as reduction in bacterial growth incubated for 48 hrs by broth microdilution method; format: functional; in short: as §2
[11] = test system: Enterococcus faecalis; experiment: Antibacterial activity against Enterococcus faecalis ATCC 29212 assessed as reduction in bacterial growth incubated for 24 hrs by broth microdilution method; format: functional; in short: as §2

Row | SMILES | IC50 [1] | MIC [2] | MIC [3] | MIC [4] | MIC [5] | MIC [6] | MIC [7] | MIC [8] | MIC [9] | MIC [10] | MIC [11]
1 | O=C(NNC(=O)c1cc(I)cc(I)c1O)c1ccccc1 | 98 µM | – | – | – | – | – | – | – | – | – | –
2 | O=C(NNC(=O)c1cc(I)cc(I)c1O)c1ccc(Cl)cc1 | 48.6 µM | 62.5 µM (≈ 33.9 µg/mL) | 62.5 µM (≈ 33.9 µg/mL) | 62.5 µM (≈ 33.9 µg/mL) | 125 µM (≈ 67.8 µg/mL) | 62.5 µM (≈ 33.9 µg/mL) | > 500 µM | 62.5 µM (≈ 33.9 µg/mL) | 31.2 µM (≈ 17 µg/mL) | > 500 µM | 125 µM (≈ 67.8 µg/mL)
3 | O=C(N/N=C/c1cc(I)c(O)c(I)c1)c1ccc(I)cc1 | > 50 µM | > 250 µM | > 250 µM | > 250 µM | > 250 µM | > 250 µM | > 250 µM | > 250 µM | > 250 µM | > 250 µM | > 250 µM
4 | O=C(NNC(=O)c1cc(I)cc(I)c1O)c1ccc(F)cc1 | 87 µM | 500 µM (≈ 263 µg/mL) | 500 µM (≈ 263 µg/mL) | 500 µM (≈ 263 µg/mL) | 500 µM (≈ 263 µg/mL) | 500 µM (≈ 263 µg/mL) | > 500 µM | 500 µM (≈ 263 µg/mL) | 500 µM (≈ 263 µg/mL) | > 500 µM | 500 µM (≈ 263 µg/mL)
5 | O=C(NNCc1cc(I)cc(I)c1O)c1ccc(Cl)cc1 | 52.2 µM | 31.2 µM (≈ 16.5 µg/mL) | 62.5 µM (≈ 33 µg/mL) | 31.2 µM (≈ 16.5 µg/mL) | 15.6 µM (≈ 8.26 µg/mL) | 15.6 µM (≈ 8.26 µg/mL) | > 500 µM | 62.5 µM (≈ 33 µg/mL) | 15.6 µM (≈ 8.26 µg/mL) | > 500 µM | 15.6 µM (≈ 8.26 µg/mL)
6 | O=C(N/N=C/c1cc(I)c(O)c(I)c1)c1ccccc1 | 191 µM | 500 µM (≈ 246 µg/mL) | > 500 µM | 250 µM (≈ 123 µg/mL) | > 500 µM | > 500 µM | > 500 µM | 250 µM (≈ 123 µg/mL) | > 500 µM | > 500 µM | > 500 µM
7 | O=C(N/N=C/c1cc(I)c(O)c(I)c1)c1ccc([N+](=O)[O-])cc1 | 92.1 µM | 500 µM (≈ 269 µg/mL) | > 500 µM | 250 µM (≈ 134 µg/mL) | > 500 µM | > 500 µM | > 500 µM | 250 µM (≈ 134 µg/mL) | > 500 µM | > 500 µM | > 500 µM
8 | O=C(N/N=C/c1cc(I)c(O)c(I)c1)c1ccc(O)cc1 | 110 µM | > 500 µM | > 500 µM | 500 µM (≈ 254 µg/mL) | > 500 µM | > 500 µM | > 500 µM | 500 µM (≈ 254 µg/mL) | > 500 µM | > 500 µM | > 500 µM
9 | O=C(NNC(=O)c1cc(I)cc(I)c1O)c1ccc([N+](=O)[O-])cc1 | 159 µM | – | – | – | – | – | – | – | – | – | –
10 | O=C(N/N=C/c1cc(I)c(O)c(I)c1)c1ccc(C(F)(F)F)cc1 | 57.4 µM | 500 µM (≈ 280 µg/mL) | 500 µM (≈ 280 µg/mL) | 125 µM (≈ 70 µg/mL) | 500 µM (≈ 280 µg/mL) | 500 µM (≈ 280 µg/mL) | > 500 µM | 500 µM (≈ 280 µg/mL) | 500 µM (≈ 280 µg/mL) | > 500 µM | 500 µM (≈ 280 µg/mL)
11 | CC(C)(C)c1ccc(C(=O)N/N=C/c2cc(I)cc(I)c2O)cc1 | 41.6 µM | > 500 µM | > 500 µM | > 500 µM | > 500 µM | > 500 µM | > 500 µM | > 500 µM | > 500 µM | > 500 µM | > 500 µM
12 | COc1ccc(C(=O)N/N=C/c2cc(I)cc(I)c2O)cc1 | 45.1 µM | > 500 µM | > 500 µM | > 500 µM | > 500 µM | > 500 µM | > 500 µM | > 500 µM | > 500 µM | > 500 µM | > 500 µM
13 | CCN1CCN(C(=O)N[C@@H](C(=O)N[C@@H]2C(=O)N3[C@@H]2SC(C)(C)[C@@H]3C(=O)O)c2ccccc2)C(=O)C1=O [PIPERACILLIN SODIUM] | – | 14.8 µM | – | 1.85 µM | – | – | 3.71 µM | – | > 59.3 µM | – | 7.41 µM
14 | O=C(N/N=C/c1cc(I)c(O)c(I)c1)c1ccc(F)cc1 | 117 µM | 500 µM (≈ 255 µg/mL) | > 500 µM | 125 µM (≈ 63.8 µg/mL) | > 500 µM | > 500 µM | > 500 µM | 500 µM (≈ 255 µg/mL) | > 500 µM | > 500 µM | > 500 µM
15 | CC(C)(C)c1ccc(C(=O)NNC(=O)c2cc(I)cc(I)c2O)cc1 | 87.3 µM | > 500 µM | > 500 µM | > 500 µM | > 500 µM | > 500 µM | > 500 µM | > 500 µM | > 500 µM | > 500 µM | > 500 µM
16 | O=C(N/N=C/c1cc(I)c(O)c(I)c1)c1ccc(Br)cc1 | > 50 µM | > 500 µM | > 500 µM | > 500 µM | > 500 µM | > 500 µM | > 500 µM | > 500 µM | > 500 µM | > 500 µM | > 500 µM
17 | COc1ccc(C(=O)NNC(=O)c2cc(I)cc(I)c2O)cc1 | 132 µM | 500 µM (≈ 269 µg/mL) | > 500 µM | 500 µM (≈ 269 µg/mL) | > 500 µM | > 500 µM | > 500 µM | > 500 µM | 500 µM (≈ 269 µg/mL) | > 500 µM | 500 µM (≈ 269 µg/mL)
18 | O=C(NNC(=O)c1cc(I)cc(I)c1O)c1ccc(Br)cc1 | 62.8 µM | – | – | – | – | – | – | – | – | – | –
19 | O=C(NNC(=O)c1cc(I)cc(I)c1O)c1ccc(C(F)(F)F)cc1 | 167 µM | – | – | – | – | – | – | – | – | – | –
